inhibition, Activity and inhibition in vivo data for 1 compound are collected here from ChEMBL document CHEMBL1153088, “Discovery of benzo[g]indol-3-carboxylates as potent inhibitors of microsomal prostaglandin E(2) synthase-1” (Bioorg Med Chem, 2009).

Broadly, the inhibition is the change of the read-out against control, counted positive when it falls. By inhibition in vivo is commonly meant how much of the control response was suppressed.

Data set [1] deals with Rattus norvegicus. Description: Antiinflammatory activity in Wistar Han rat assessed as reduction in inflammatory cell numbers at 4 mg/kg, ip administered 30 mins before carrageenan challenge. It is filed as functional, organism-based. Details: dose 4 mg/kg.
Data set [2] has as its system Rattus norvegicus. Description: Antiinflammatory activity in Wistar Han rat assessed as reduction in exudate volume at 4 mg/kg, ip administered 30 mins before carrageenan challenge. Type of data set: functional, organism-based. Details: dose 4 mg/kg.
For data set [3], the target named is T1, Prostaglandin G/H synthase 1 (Ovis aries) (UniProt P05979).
T1 sequence (whole entry): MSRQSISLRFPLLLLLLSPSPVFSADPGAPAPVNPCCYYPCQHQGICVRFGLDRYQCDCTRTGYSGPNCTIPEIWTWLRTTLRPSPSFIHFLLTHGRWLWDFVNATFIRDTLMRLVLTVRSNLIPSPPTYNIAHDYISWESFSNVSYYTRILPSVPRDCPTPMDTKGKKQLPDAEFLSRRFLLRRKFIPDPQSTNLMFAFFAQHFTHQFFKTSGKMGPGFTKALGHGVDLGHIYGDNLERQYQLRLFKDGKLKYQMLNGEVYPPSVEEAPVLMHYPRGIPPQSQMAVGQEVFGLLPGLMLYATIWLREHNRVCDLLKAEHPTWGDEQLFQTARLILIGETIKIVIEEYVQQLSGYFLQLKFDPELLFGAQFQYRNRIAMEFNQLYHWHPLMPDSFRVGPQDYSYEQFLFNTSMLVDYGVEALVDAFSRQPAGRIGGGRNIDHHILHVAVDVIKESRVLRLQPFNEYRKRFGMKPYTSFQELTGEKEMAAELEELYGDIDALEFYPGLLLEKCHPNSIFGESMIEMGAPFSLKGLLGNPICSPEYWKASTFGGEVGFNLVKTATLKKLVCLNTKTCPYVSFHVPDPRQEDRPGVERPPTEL
The data set is described as follows: Inhibition of ovine COX1 assessed as residual enzyme activity at 10 uM relative to untreated control. In outline: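 Purified ovine COX-1 (50 units) in 1 ml of 100 mM Tris pH 8 containing 5 mM glutathione, 5 µM hemoglobin and 100 µM EDTA was preincubated with compound for 5 min at 4 °C and prewarmed 60 s at 37 °C. The reaction was started with 5 µM AA and run 5 min at 37 °C, and 12-HHT was analysed by HPLC.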

In data set [4] the target is T2, Prostaglandin G/H synthase 2 (Homo sapiens) (UniProt P35354).
T2 sequence (whole entry): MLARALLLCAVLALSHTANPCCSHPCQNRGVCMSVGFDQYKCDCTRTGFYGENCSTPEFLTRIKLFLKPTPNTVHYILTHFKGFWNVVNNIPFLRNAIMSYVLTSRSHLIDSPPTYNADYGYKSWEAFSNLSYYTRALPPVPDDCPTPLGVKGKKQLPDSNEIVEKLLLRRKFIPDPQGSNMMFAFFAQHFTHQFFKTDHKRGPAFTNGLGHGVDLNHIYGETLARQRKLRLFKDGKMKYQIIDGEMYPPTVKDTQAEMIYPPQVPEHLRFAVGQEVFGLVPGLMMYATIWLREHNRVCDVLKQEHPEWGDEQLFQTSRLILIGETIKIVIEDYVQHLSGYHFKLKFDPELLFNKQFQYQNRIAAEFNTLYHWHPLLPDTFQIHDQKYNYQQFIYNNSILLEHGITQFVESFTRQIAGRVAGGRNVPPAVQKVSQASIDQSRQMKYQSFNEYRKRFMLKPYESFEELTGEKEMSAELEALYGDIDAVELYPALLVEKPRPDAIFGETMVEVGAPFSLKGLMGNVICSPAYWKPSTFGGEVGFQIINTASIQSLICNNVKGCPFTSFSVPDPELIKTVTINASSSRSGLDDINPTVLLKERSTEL
Description: Inhibition of COX2 in IL1-beta induced human A549 cells assessed as 6-keto-PGF1-alpha formation up to 30 uM preincubated for 15 mins by ELISA. It is filed as cell-based. In outline: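 A549 cells were induced with IL-1β (1 ng/ml, 72 h, 2% FCS). Cells at 5×10^6 per ml PBS with 1 mM CaCl2 were preincubated 15 min at 37 °C, then given 30 µM AA for 15 min at 37 °C, and the reaction was stopped on ice. Released 6-keto PGF1α was measured by monoclonal-antibody ELISA with β-galactosidase tracer read at 550 nm.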

For data set [5], the target named is Prostaglandin G/H synthase 1 (Homo sapiens) (UniProt P23219). Description: Inhibition of COX1 in platelets assessed as inhibition of 12-HHT formation at 10 uM by RP-HPLC. In outline:
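Freshly isolated human platelets (10^8/ml PBS with 1 mM CaCl2) were preincubated with compound (DMSO ≤0.3%), then stimulated with 5 µM AA for 5 min at 37 °C. 12-HHT was extracted and quantified by RP-HPLC. Mean ± SE, n=3–5.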

Data set [6] concerns Rattus norvegicus. The data set is described as follows: Antiinflammatory activity in Wistar Han rat assessed as PGE2 level at 4 mg/kg, ip administered 30 mins before carrageenan challenge (reference value: 2.79 +/-0.39 ng). To be noted: route intraperitoneal. It is filed as functional.
For data set [7], the system named is Mus musculus. Description: Antiinflammatory activity in CD1 mouse assessed as inhibition of carrageenan-induced paw edema at 0.25 mg/kg, ip administered 30 mins before carrageenan challenge relative to untreated control. The following applies: route intraperitoneal. Type of data set: functional. In outline: (§1)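 Male adult CD1 mice, n=10 per group, given the compound ip (vehicle 2% DMSO) 30 min before subplantar 1% λ-carrageenan in saline (0.05 ml). Paw volume was measured double blind by hydroplethysmometer just before injection and at 2, 4 and 6 h. Inhibition was taken at the 4 h reading versus vehicle.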

The test system of data set [8] is Mus musculus. The data set is described as follows: Antiinflammatory activity in CD1 mouse assessed as inhibition of carrageenan-induced paw edema at 4 mg/kg, ip administered 30 mins before carrageenan challenge relative to untreated control. To be noted: route intraperitoneal. It is filed as functional. In outline:
as §1
Background: In the carrageenan paw model, swelling and tenderness develop within hours.

Data set [9] concerns A549. The data set is described as follows: Toxicity in human A549 cells assessed as reduction of cell viability by MTT assay. It is filed as cell-based. In outline:
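A549 cells (4×10^4 per 100 µl) were plated for 16 h, then exposed to compounds at 30 µM (DMSO ≤0.3%) for 5 h. MTT was added for 4 h, formazan was solubilized in 10% SDS/20 mM HCl, and absorbance at 595 nm was read relative to vehicle-treated cells.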
On the technique in general: Formazan colour is commonly taken as a measure of viable cells.

Data set [10] concerns Mus musculus. Description: Antiinflammatory activity in CD1 mouse assessed as inhibition of carrageenan-induced paw edema at 1 mg/kg, ip administered 30 mins before carrageenan challenge relative to untreated control. The following applies: route intraperitoneal. Type of data set: functional. In outline:
as §1

The test system of data set [11] is Rattus norvegicus. The data set is described as follows: Antiinflammatory activity in Wistar Han rat assessed as LTB4 level at 4 mg/kg, ip administered 30 mins before carrageenan challenge (reference value: 1.17 +/- 0.21 ng). It is filed as functional. The following applies: route intraperitoneal.
The subject of data set [12] is Rattus norvegicus. The data set is described as follows: Antiinflammatory activity in Wistar Han rat assessed as 6-Keto PGF1alpha level at 4 mg/kg, ip administered 30 mins before carrageenan challenge (reference value: 3.00 +/- 1.02 ng). Type of data set: functional. To be noted: route intraperitoneal.

Calls of active or inactive are those of the source. The rule behind the calls is not given here.

Chain of Prostaglandin G/H synthase 1 (Homo sapiens) (P23219 whole entry): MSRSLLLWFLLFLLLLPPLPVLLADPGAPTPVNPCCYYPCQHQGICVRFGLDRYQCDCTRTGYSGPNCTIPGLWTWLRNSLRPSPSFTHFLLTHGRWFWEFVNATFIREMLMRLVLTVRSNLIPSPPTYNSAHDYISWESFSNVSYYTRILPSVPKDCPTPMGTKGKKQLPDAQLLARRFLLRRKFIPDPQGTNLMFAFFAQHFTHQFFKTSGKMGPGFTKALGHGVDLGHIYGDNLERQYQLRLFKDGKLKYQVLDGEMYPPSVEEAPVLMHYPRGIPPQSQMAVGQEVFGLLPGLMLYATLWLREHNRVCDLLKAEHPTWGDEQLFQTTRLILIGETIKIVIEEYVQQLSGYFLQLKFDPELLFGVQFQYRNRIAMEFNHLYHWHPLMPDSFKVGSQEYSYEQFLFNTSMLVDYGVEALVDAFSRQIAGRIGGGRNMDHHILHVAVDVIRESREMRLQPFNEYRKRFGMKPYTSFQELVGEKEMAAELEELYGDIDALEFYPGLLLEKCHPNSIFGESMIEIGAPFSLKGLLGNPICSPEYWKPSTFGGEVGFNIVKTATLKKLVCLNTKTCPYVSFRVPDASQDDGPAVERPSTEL

On to `CCOC(=O)c1c(Cc2cccc(Cl)c2)[nH]c2c1cc(O)c1ccccc12`, for which the inhibition entry in data set [1] and in data set [2] was “Active” each time. Further, the Activity is 12% in [3]; 1.3 ng in [6]; “Non-toxic” in data set [9]; 0.6 ng in [11]; 2.02 ng in data set [12]. The inhibition entry in data set [4] is “inactive”. For the same compound, the inhibition in data set [5] came out at 43%. Moreover, the inhibition in vivo at 0.25 mg/kg in data set [7] was 37%. Moreover, the inhibition in vivo at 4 mg/kg in [8] came out at 61%. Besides, the inhibition in vivo at 1 mg/kg in data set [10] stood at 53%.
